What is called GI50 is the concentration giving 50% growth inhibition. A word on the IC50: it is the concentration at which inhibition is half-maximal. Higher therefore signals weaker potency.

The structures appear in SMILES notation.

The text below walks through data of ChEMBL document CHEMBL5260841, “Discovery of N-(4-(6-Acetamidopyrimidin-4-yloxy)phenyl)-2-(2-(trifluoromethyl)phenyl)acetamide (CHMFL-FLT3-335) as a Potent FMS-like Tyrosine Kinase 3 Internal Tandem Duplication (FLT3-ITD) Mutant Selective Inhibitor for Acute Myeloid Leukemia” (J Med Chem, 2019).

Data set [1] deals with BaF3. Put plainly: Antiproliferative activity against mouse BaF3 cells transfected with TEL-fused cKIT assessed as cell growth inhibition incubated for 72 hrs by CCK-8 assay. Format: functional. In outline:
(§1)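 Kinase-transformed isogenic BaF3 lines grown in RPMI 1640 with 10% FBS, 2% L-glutamine and pen/strep at 37 °C, 5% CO2. Seeded at 1500-3000 cells/well and treated with a compound concentration series for 72 h. Viability read by CCK8 absorbance at 450 nm.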

Data set [2] in a line: Clearance in Sprague-Dawley rat at 10 mg/kg, po. It is filed as ADME, organism-based. The conditions noted are these: in vivo, read-out: CL(app) (converted). In outline:
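Sprague-Dawley rats dosed IV at 1 mg/kg or by oral gavage at 10 mg/kg. Parameters from plasma exposure: AUC(0-t), AUC(0-∞), MRT, T1/2, Tmax, Vz, CLz, Cmax. Values are mean ± SD from three animals.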

Data set [3] has as its system BaF3. Put plainly: Antiproliferative activity against mouse BaF3 cells transfected with FLT3 ITD D835del mutant assessed as cell growth inhibition incubated for 72 hrs by CCK-8 assay. Format: functional. In outline: as §1
A general note: Formazan colour is commonly taken as a measure of viable cells.

For data set [4], the target named is T1, Receptor-type tyrosine-protein kinase FLT3 (Homo sapiens, UniProt P36888).
T1 sequence (P36888 whole entry): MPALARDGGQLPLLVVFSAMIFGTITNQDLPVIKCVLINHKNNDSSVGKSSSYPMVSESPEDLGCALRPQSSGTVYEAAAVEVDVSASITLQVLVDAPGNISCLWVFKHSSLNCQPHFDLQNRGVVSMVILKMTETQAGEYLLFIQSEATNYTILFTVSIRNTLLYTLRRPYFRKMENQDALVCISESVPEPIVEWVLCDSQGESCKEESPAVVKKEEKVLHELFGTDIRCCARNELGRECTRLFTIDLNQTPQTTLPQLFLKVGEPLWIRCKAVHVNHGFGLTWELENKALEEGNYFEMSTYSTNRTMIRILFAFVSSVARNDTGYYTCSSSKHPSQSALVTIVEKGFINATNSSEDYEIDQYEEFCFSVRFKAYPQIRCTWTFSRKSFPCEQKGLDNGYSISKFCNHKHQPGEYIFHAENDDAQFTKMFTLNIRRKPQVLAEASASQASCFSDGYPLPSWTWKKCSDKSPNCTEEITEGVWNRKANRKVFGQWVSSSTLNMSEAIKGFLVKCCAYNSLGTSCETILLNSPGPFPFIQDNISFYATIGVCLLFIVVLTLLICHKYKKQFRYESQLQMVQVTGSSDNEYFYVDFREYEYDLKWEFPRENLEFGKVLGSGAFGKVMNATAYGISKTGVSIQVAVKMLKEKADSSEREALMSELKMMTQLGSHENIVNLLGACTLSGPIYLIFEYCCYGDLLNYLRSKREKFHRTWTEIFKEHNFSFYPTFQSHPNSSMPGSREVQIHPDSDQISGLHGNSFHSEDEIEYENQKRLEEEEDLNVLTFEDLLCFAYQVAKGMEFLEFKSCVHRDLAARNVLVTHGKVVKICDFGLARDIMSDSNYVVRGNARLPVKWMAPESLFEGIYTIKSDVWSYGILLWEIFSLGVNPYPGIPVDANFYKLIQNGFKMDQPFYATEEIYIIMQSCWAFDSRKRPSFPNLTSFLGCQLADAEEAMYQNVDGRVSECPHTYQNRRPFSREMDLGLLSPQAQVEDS
Put plainly: Inhibition of FLT3 (unknown origin) preincubated for 60 mins followed by ATP addition and measured after 1 hr by ADP-Glo assay. (ADP-Glo first removes unused ATP, then detects ADP through luciferase.)

Data set [5] concerns the target Mast/stem cell growth factor receptor Kit (Homo sapiens, UniProt P10721). Kind of data set: Inhibition of KIT (unknown origin) preincubated for 60 mins followed by ATP addition and measured after 1 hr by ADP-Glo assay. In outline:
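ADP-Glo luminescence assay. Kinase was preincubated with compound for 60 min at room temperature, then ATP/substrate was added and the reaction ran 1 h at 37 °C. ADP-Glo reagent was added for 40 min, then detection reagent for 30 min, and luminescence was read. Enzyme and ATP per target: KIT 20 ng/µL, 50 µM ATP; PDGFRα 2.5 ng/µL, 25 µM ATP; PDGFRβ 1.25 ng/µL, 25 µM ATP. IC50 was taken from the dose-response fit.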

A short description of data set [6]: Toxicity in nu/nu mouse xenografted with human MV4-11 cells assessed as reduction in body weight at 25 to 100 mg/kg/day, po administered via gavage for 28 days. Format: organism-based. The settings on record: in vivo, 672 h, dose 25-100 mg/kg/day, time 28 day. Summed up: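 Mice were inoculated with MV4-11 cells. Once tumours reached a mean volume of about 200 mm3, animals received vehicle or compound orally once daily for 28 days. Body weight was tracked and expressed relative to the initial weight, which was set as 100%.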
(In general: Xenograft models place foreign cells or tissue in a host animal.)

Data set [7] has as its system OCI-AML2. Put plainly: Antiproliferative activity against human OCI-AML2 cells transfected with wild type FLT3 assessed as cell growth inhibition incubated for 72 hrs by CCK-8 assay. Format: functional. In outline: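 Cells kept at 37 °C, 5% CO2. MV4-11 grown in IMDM with 10% FBS. MOLM13, MOLM14, U937 and HL-60 grown in RPMI 1640 with 10% FBS. OCI-AML-2 grown in α-MEM with 20% FBS. Seeded at 1500-3000 cells/well and exposed to a concentration series for 72 h. Viability read by CCK8 absorbance at 450 nm.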

The test system of data set [8] is MOLM-14. Put plainly: Inhibition of AKT phosphorylation at Ser473 residue in human MOLM-14 cells harboring FLT3-ITD mutant incubated for 4 hrs by Western blot analysis. The settings on record: dose 0.01-3 µM. It is filed as cell-based. In outline:
(§2)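 Cells were exposed to the compound at a series of concentrations for 4 h, and whole-cell lysates were analysed by Western blot. MV4-11 cells were grown in IMDM with 10% FBS. MOLM13 and MOLM14 cells were grown in RPMI 1640 with 10% FBS. All cultures were kept at 37 °C with 5% CO2.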

For data set [9], the system named is MOLM-13. Kind of data set: Inhibition of AKT phosphorylation at Thr308 residue in human MOLM-13 cells harboring FLT3-ITD mutant incubated for 4 hrs by Western blot analysis. It is filed as cell-based. The conditions noted are these: dose 0.01-3 µM. In outline: as §2

Chain of Mast/stem cell growth factor receptor Kit (P10721 whole entry): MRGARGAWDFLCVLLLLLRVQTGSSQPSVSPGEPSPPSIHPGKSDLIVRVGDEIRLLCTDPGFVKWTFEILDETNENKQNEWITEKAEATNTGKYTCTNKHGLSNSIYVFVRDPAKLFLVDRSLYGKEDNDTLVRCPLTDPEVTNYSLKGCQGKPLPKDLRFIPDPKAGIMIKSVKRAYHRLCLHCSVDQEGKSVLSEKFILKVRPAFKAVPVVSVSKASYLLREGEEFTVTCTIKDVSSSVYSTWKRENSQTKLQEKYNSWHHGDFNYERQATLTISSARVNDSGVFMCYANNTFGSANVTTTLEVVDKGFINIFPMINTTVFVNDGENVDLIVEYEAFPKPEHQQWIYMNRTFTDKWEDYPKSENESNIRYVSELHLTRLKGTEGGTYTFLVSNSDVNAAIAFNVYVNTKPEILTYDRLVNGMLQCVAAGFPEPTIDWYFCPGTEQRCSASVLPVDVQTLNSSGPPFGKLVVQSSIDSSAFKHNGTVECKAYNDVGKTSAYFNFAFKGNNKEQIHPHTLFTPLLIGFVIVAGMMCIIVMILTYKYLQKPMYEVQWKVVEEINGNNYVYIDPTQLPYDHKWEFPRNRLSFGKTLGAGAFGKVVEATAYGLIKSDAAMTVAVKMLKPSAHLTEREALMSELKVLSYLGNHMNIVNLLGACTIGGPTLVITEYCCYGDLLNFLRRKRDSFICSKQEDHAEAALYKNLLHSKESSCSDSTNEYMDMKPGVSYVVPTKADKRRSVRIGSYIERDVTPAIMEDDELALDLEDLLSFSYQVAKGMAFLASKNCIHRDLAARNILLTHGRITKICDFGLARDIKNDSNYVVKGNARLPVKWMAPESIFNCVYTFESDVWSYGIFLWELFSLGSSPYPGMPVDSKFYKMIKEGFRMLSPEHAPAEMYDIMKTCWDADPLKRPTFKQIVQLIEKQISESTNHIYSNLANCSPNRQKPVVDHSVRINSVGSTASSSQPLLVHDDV

In the case of `CC(=O)Nc1cc(Oc2ccc(NC(=O)Cc3ccccc3C(F)(F)F)cc2)ncn1`, the GI50 in data set [1], in [3] and in data set [7] was > 10000 nM throughout. Besides, the CL/F in data set [2] was 6.67 mL/min/kg. The IC50 in [4] stood at 90.8 nM; in [5], 681 nM. The Activity entry in data set [6] is “Non-Toxic”. Moreover, the inhibition result in data set [8] and in [9] was “Dose-Dependent Effect” each time.
